Measured values from different studies.
Compare with care: the assays were run in different laboratories. ≈ marks a conversion by molar mass, not a printed value.

Structure (SMILES)	organism	assay	system	conditions	endpoint	result
O=C1NC(=S)N/C1=C\c1ccc(-c2ccc(N(c3ccccc3)c3ccccc3)cc2)cc1	Bacillus cereus	microbial growth, broth dilution	ATCC10876	–	MIC	> 1000 µg/mL
COC(=O)c1ccc(O)cc1	Helicobacter pylori	microbial growth, broth dilution	–	15.63 µg/mL	inhibition	100%
O=C(O)CN1C(=O)/C(=C/c2ccc(-c3ccc(N(c4ccccc4)c4ccccc4)cc3)cc2)NC1=S	Bacillus cereus	microbial killing, broth dilution	ATCC10876	–	MBC	250 µg/mL (≈ 494 µM)
O=C(N[C@H](CO)[C@H](O)c1ccc([N+](=O)[O-])cc1)C(Cl)Cl	Salmonella enterica	microbial growth	ATCC13311 TYPHIMURIUM	–	MIC90	0.98 µg/mL (≈ 3.03 µM)
O=C1NC(=S)N/C1=C\c1ccc(-c2ccc(N(c3ccccc3)c3ccccc3)cc2)c2ccccc12	Bacillus cereus	microbial killing, broth dilution	ATCC10876	–	MBC	> 1000 µg/mL
C=C[C@@]1(C)C=C2CC[C@@H]3[C@](C)(CCC[C@@]3(C)C(=O)O)[C@H]2CC1	Helicobacter pylori	microbial growth, broth dilution	–	15.63 µg/mL	inhibition	86.3%
O=C(O)CN1C(=O)/C(=C/c2c3ccccc3c(-c3ccc(N(c4ccccc4)c4ccccc4)cc3)c3ccccc23)NC1=S	Bacillus cereus	microbial killing, broth dilution	ATCC10876	–	MBC	> 1000 µg/mL
O=C(O)c1cn(C2CC2)c2cc(N3CCNCC3)c(F)cc2c1=O	Salmonella enterica	microbial growth	ENTERITIDIS	20 h, pH 7	MIC	0.0156 µg/mL (≈ 0.0471 µM)
O=C(O)CN1C(=O)/C(=C/c2c3ccccc3c(-c3ccc(N(c4ccccc4)c4ccccc4)cc3)c3ccccc23)SC1=S	Bacillus cereus	microbial growth, broth dilution	ATCC10876	–	MIC	> 1000 µg/mL
CO[C@H]1O[C@H](COC(c2ccccc2)(c2ccccc2)c2ccccc2)[C@@H](OC(=O)c2ccc(C(C)(C)C)cc2)[C@H](OC(=O)c2ccc(C(C)(C)C)cc2)[C@H]1OC(=O)c1ccc(C(C)(C)C)cc1	Bacillus cereus	microbial killing, broth dilution	–	–	MBC	8 µg/mL (≈ 8.72 µM)
CO/N=C(\C(=O)N[C@@H]1C(=O)N2C(C(=O)O)=C(CSC(=O)c3ccco3)CS[C@H]12)c1csc(N)n1	Salmonella enterica	microbial growth	TYPHIMURIUM	20 h, pH 7.2	MIC	1 µg/mL (≈ 1.91 µM)
O=c1cc(-c2ccc(O)cc2)oc2cc(O)cc(O)c12	Helicobacter pylori	microbial growth, broth dilution	–	125 µg/mL	inhibition	100%
[H]/N=C(/N)N[C@H]1[C@H](O)[C@@H](O)[C@H](O[C@@H]2O[C@@H](C)[C@](O)(C=O)[C@H]2O[C@@H]2O[C@@H](CO)[C@H](O)[C@@H](O)[C@@H]2NC)[C@@H](N/C(N)=N\[H])[C@@H]1O	Salmonella enterica	microbial growth	–	20 h, pH 7.2	MIC	8 µg/mL (≈ 13.8 µM)
O=C1NC(=S)N/C1=C\c1c2ccccc2c(-c2ccc(N(c3ccccc3)c3ccccc3)cc2)c2ccccc12	Bacillus cereus	microbial killing, broth dilution	ATCC10876	–	MBC	> 1000 µg/mL
CC1(C)S[C@@H]2[C@H](NC(=O)[C@H](N)c3ccccc3)C(=O)N2[C@H]1C(=O)O	Salmonella enterica	microbial growth, agar dilution	ATCC13311 TYPHIMURIUM	26.93 µM	inhibition	100%
CCN1CCN(c2cc3c(cc2F)c(=O)c(C(=O)O)cn3C2CC2)CC1	Salmonella enterica	microbial growth	ENTERITIDIS	20 h, pH 5.5	MIC	0.25 µg/mL (≈ 0.696 µM)
O=c1cc(-c2ccc(O)c(O)c2)oc2cc(O)cc(O)c12	Helicobacter pylori	microbial growth, broth dilution	–	31.25 µg/mL	inhibition	100%
Cc1cc(NS(=O)(=O)c2ccc(N)cc2)no1	Salmonella enterica	microbial growth	ENTERITIDIS	20 h, pH 7	MIC	64 µg/mL (≈ 253 µM)
COc1cc(-c2cc(=O)c3c(O)cc(O)cc3o2)ccc1O	Helicobacter pylori	microbial growth, broth dilution	–	62.5 µg/mL	inhibition	100%
CO/N=C(\C(=O)N[C@@H]1C(=O)N2C(C(=O)O)=C(CSc3nc(=O)c(=O)[nH]n3C)CS[C@H]12)c1csc(N)n1	Salmonella enterica	microbial growth	ENTERITIDIS	20 h, pH 7	MIC	0.0625 µg/mL (≈ 0.113 µM)
O=C1NC(=S)S/C1=C\c1c2ccccc2c(-c2ccc(N(c3ccccc3)c3ccccc3)cc2)c2ccccc12	Bacillus cereus	microbial killing, broth dilution	ATCC10876	–	MBC	> 1000 µg/mL
COc1cc(Cc2cnc(N)nc2N)cc(OC)c1OC	Salmonella enterica	microbial growth	F98, TYPHIMURIUM	20 h, pH 7.2	MIC	0.25 µg/mL (≈ 0.861 µM)
C[C@@H](O)[C@H]1C(=O)N2C(C(=O)O)=C(S[C@@H]3CN[C@H](C(=O)N(C)C)C3)[C@H](C)[C@H]12	Salmonella enterica	microbial growth, broth dilution	–	clinical isolate	MIC	≤ 0.5 µg/mL
CC[C@H]1OC(=O)[C@H](C)[C@@H](O[C@H]2C[C@@](C)(OC)[C@@H](O)[C@H](C)O2)[C@H](C)[C@@H](O[C@@H]2O[C@H](C)C[C@H](N(C)C)[C@H]2O)[C@](C)(OC)C[C@@H](C)C(=O)[C@H](C)[C@@H](O)[C@]1(C)O	Helicobacter pylori	microbial growth, broth dilution	–	62.5 µg/mL	inhibition	100%
CCn1cc(C(=O)O)c(=O)c2ccc(C)nc21	Salmonella enterica	microbial growth	–	20 h, pH 7	MIC	2 µg/mL (≈ 8.61 µM)
